# Results as given in paper PMC4048812 (The Biochemical journal, 2013).
# Several values for one entry are separate records, joined by “and”; a condition that tells them apart may be missing. Equal entries are not always repeated. Entries after “also recorded” stand apart in the source; their conditions may differ. Where no end group is shown, it is not given here.
# How the values were obtained:
# EGFR [1] = details: ref [16],[17]; cited from earlier work
# V924R EGFR kinase domain = assay: Enzyme-coupled kinase assay, V924R mutant alone; format: biochemical; details: 2 μM kinase domain; titration of Peptide C; 500 μM ATP; pH 7.5; room temperature
# How it was run: (§1)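 Spectrophotometric enzyme-coupled kinase assay using N-terminally His6-tagged EGFR kinase domain (residues 672-998); mutants were made by site-directed mutagenesis and sequence-confirmed. Total kinase domain was 2 μM, with 1 μM of each mutant when paired. The test peptide substrate was titrated with 500 μM ATP in 10 mM MgCl2, 20 mM Tris pH 7.5 at room temperature. Specific rates came from at least triplicates; for pairs, Hill coefficients came from variable-slope log(agonist)-response fits.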
# [2] = Transmission electron microscopy of Peptide C alone; format: physicochemical; details: 20, 40 and 80 μM, TEM
# How it was run: (§2)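 Test peptide at varied concentrations, without or with 2 μM wild-type or I682Q His-tagged EGFR kinase domain (residues 672-998), in 10 mM Tris pH 7.5, 20 mM NaCl, 0.02% v/v polysorbate 20. Samples were incubated about 10 min at room temperature, then adsorbed onto Formvar carbon-coated copper grids. Grids were negatively stained with three applications of 1% w/v uranyl acetate and imaged by transmission electron microscopy.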
# I682Q EGFR kinase domain [3] = assay: Transmission electron microscopy with I682Q EGFR kinase domain; details: different concentrations of Peptide C; 2 μM I682Q EGFR kinase domain; TEM
# How it was run: as §2
# I682Q EGFR kinase domain [4] = assay: Enzyme-coupled kinase assay, I682Q mutant alone; format: biochemical; details: 2 μM kinase domain; titration of Peptide C; 500 μM ATP; pH 7.5; room temperature
# How it was run: as §1
# [5] = target: I682Q/D813N and V924R EGFR kinase domains (Homo sapiens, UniProt P00533, V948R); assay: Enzyme-coupled kinase assay, pair I682Q/D813N and V924R; format: biochemical; details: I682Q/D813N with V924R, 1 μM each; minimum of three replicates
# How it was run: as §1
# [6] = test system: wild type EGFR kinase domain; assay: Transmission electron microscopy with wild type EGFR kinase domain; details: TEM
# How it was run: as §2
# EGFR kinase domain [7] = target: T1, EGFR kinase domain (Homo sapiens, UniProt P00533); assay: Immunoblot analysis of EGFR kinase domain autophosphorylation; format: biochemical; details: 0-60 μM Peptide C; 800 nM EGFR kinase domain; 500 μM ATP; pH 7.5; 1 minute; room temperature; minimum of three replicates
# EGFR [8] = details: reported value, cited from earlier work
# [9] = Dynamic light scattering of Peptide C; format: physicochemical; details: DLS, 25° C
# How it was run: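 Test peptide at 1 mM, prepared in water, in 20 mM NaCl, or in assay buffer (15 mM Tris pH 7.5, 0.02% v/v polysorbate 20, 20 mM NaCl). DLS was run at 25° C with a 60 mW laser at 15% power and a 90° detection angle. Buffer components were filtered beforehand; the peptide itself was not filtered.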
# [10] = target: EGFR kinase domain (residues 672-998) (Homo sapiens, UniProt P00533); assay: Enzyme-coupled kinase assay, wild type EGFR kinase domain; format: biochemical
# [11] = target: I682Q and V924R EGFR kinase domains (Homo sapiens, UniProt P00533, V948R); assay: Enzyme-coupled kinase assay, pair I682Q and V924R; format: biochemical; details: 1 μM each
# How it was run: as §1
# EGFR kinase domain [12] = target: T1, EGFR kinase domain; assay: Radiometric kinase assay of Tail Peptide A phosphorylation; format: biochemical
# How it was run: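 Buffer was 15 mM Tris pH 7.5, 0.02% v/v polysorbate 20, 10 mM MgCl2. A non-phosphorylatable test peptide (substrate Tyr→Ala) was added at varied concentrations. After 10 min at room temperature, reactions were quenched with 0.5% v/v phosphoric acid, spotted on phosphocellulose filters, washed, and scintillation-counted (four replicate filters).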
# [13] = Peptide C (2 μM EGFR) vs Tyrsub (8 μM EGFR)
compound,measurement,setting,value
CCCCCCCCCCCCC/C=C/[C@@H](O)[C@@H](N)CO [sphingosine],aggregation and activation of EGFR,EGFR [1],can aggregate and activate EGFR in an apparently cooperative manner
RAHEEIYHFFFAKKK [Peptide C],activating properties with V924R alone,V924R EGFR kinase domain,entirely abrogated
same,fibril length,"[2]; 10 mM Tris, pH 7.5, 20 mM NaCl, 0.02% polysorbate 20",several hundreds
same,dependence of fibril morphology on concentration,[2],appears to be independent of Peptide C concentration
same,globular aggregates,[2],Globular aggregates closely associated with the fibrils are also observed
same,appearance with I682Q EGFR kinase domain compared with wild type,I682Q EGFR kinase domain [3],appear indistinguishable from wild type
same,activating properties with I682Q alone,I682Q EGFR kinase domain [4],entirely abrogated
same,Hill coefficient (nH),[5],~ 2.5
same,"small, dispersed EGFR aggregates","[6]; 20 μM Peptide C, 2 μM EGFR kinase domain",also observed
same,"small, dispersed EGFR aggregates","[6]; 80 μM Peptide C, 2 μM EGFR kinase domain",not observed
same,fibrils and globular aggregates with EGFR kinase domain,"[6]; 20 and 80 μM Peptide C, 2 μM EGFR kinase domain, about 10 minutes",forms fibrils in the presence of EGFR; also recorded: Fibrils similar to those formed by Peptide C alone as well as globular aggregates localized near the fibrils are observed
same,fibril edges with EGFR kinase domain,[6]; Peptide C with 2 μM EGFR kinase domain,the fibril edges are less defined; also recorded: appear less crisp
same,Tyr-845 phosphorylation,EGFR kinase domain [7],increases in a dose-dependent manner
same,Tyr-974 phosphorylation,EGFR kinase domain [7],same dose-dependent increase in phosphorylation
same,Tyr-992 phosphorylation,EGFR kinase domain [7],same dose-dependent increase in phosphorylation
same,Km,"EGFR [8]; ref [5],[9]",128 µM
same,"catalytic efficiency, kcat/KM, fold higher than for Tail Peptide A",EGFR [8]; ref [9],~ 26 fold
same,aggregation,[9]; 1 mM in 20 mM sodium chloride,aggregation to an intermediate degree between the aqueous solution and the buffered samples
same,aggregation,[9]; 1 mM in water,limited aggregation
same,hydrodynamic radius,"[9]; 1 mM in water, polydisperse distribution",1-10 nm
same,"kcat, fold higher than for Tail Peptide A",[10]; Peptide C (2 μM EGFR) vs Tail Peptide A (8 μM EGFR),roughly eight
same,"catalytic efficiency (kcat/KM), fold higher than for Tyrsub",[10]; [13],~760 fold
same,"kcat, fold higher than for Tyrsub",[10]; [13],roughly eight
same,Hill coefficient (nH),"[10]; wild type kinase domain, 2 μM, 500 μM ATP, pH 7.5, room temperature, Hill equation fit, minimum of three replicates",~ 2.8 and ~3
same,catalysis relative to wild type kinase domain,"[11]; I682Q and V924R combined, 500 μM ATP, pH 7.5, room temperature",about 60%
same,Hill coefficient (nH),"[11]; I682Q with V924R, minimum of three replicates",~ 3.0
RAHEEIAHFFFAKKK [Peptide C variant],EC50,EGFR kinase domain [12],45 µM
poly-lysine,aggregation and activation of EGFR,EGFR [1],can aggregate and activate EGFR in an apparently cooperative manner
poly-arginine,aggregation and activation of EGFR,EGFR [1],can aggregate and activate EGFR in an apparently cooperative manner
protamine,aggregation and activation of EGFR,EGFR [1],can aggregate and activate EGFR in an apparently cooperative manner
